Measurements: ChEMBL document CHEMBL3739271, “Synthesis and evaluation of a series of resveratrol analogues as potent anti-cancer agents that target tubulin” (2015)
Active and inactive are the calls of the source. The calls are words filed in the database; no cut-off is given here.

What was measured:
[1] = Cytotoxicity against human OVCAR4 cells by SRB assay; type: functional; conditions: OVCAR-4
Procedure, shortened: (§1)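 NCI 60 human tumor cell line panel, sulforhodamine B (SRB) protein-stain read-out. Compounds were first screened at a single dose of 10^-5 M, and selected compounds were then tested in a five-dose format. GI50 is the drug concentration giving a 50% reduction in net protein increase relative to control cells.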

SK-MEL-28 = assay: Cytotoxicity against human SK-MEL-28 cells by SRB assay; type: functional; procedure, shortened: as §1
NCI/ADR-RES = assay: Cytotoxicity against human NCI/ADR-RES cells by SRB assay; type: functional; procedure, shortened: as §1
[2] = Cytotoxicity against human SNB75 cells by SRB assay; type: functional; conditions: SNB-75; procedure, shortened: as §1
U-251 = assay: Cytotoxicity against human U251 cells by SRB assay; type: functional; procedure, shortened: as §1
MCF7 = assay: Cytotoxicity against human MCF7 cells by SRB assay; type: functional; procedure, shortened: as §1
[3] = Cytotoxicity against human RPMI8226 cells by SRB assay; type: functional; conditions: RPMI-8226; procedure, shortened: as §1
[4] = Cytotoxicity against human SW620 cells by SRB assay; type: functional; conditions: SW-620; procedure, shortened: as §1
[5] = Cytotoxicity against human SKOV3 cells by SRB assay; type: functional; conditions: SK-OV-3; procedure, shortened: as §1
A549 = assay: Cytotoxicity against human A549 cells by SRB assay; type: functional; procedure, shortened: as §1
SK-MEL-5 = assay: Cytotoxicity against human SK-MEL-5 cells by SRB assay; type: functional; procedure, shortened: as §1
ACHN = assay: Cytotoxicity against human ACHN cells by SRB assay; type: functional; procedure, shortened: as §1
MV4-11 [6] = assay: Anti-leukemia activity against human MV4-11 cells after 48 hrs by Annexin-V staining; type: functional; conditions: MV4-11, 48 h, read-out: LD50 (the source's name)
Procedure, shortened: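 MV4-11 AML cells exposed to increasing compound concentrations for 24 and 48 h. Viability measured by Annexin V/7-AAD staining and expressed as percent Annexin V-/7-AAD- cells relative to control. N = 5, error bars SD. LD50 values derived from these curves.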

[7] = Cytotoxicity against human HL-60(TB) cells by SRB assay; type: functional
Procedure, shortened: (§2)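 NCI 60-cell-line panel using sulforhodamine B protein stain. Initial single-dose screen at 10^-5 M, then five-dose testing. GI50 is the drug concentration giving a 50% reduction in net protein increase relative to control cells.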

MDA-MB-231 = assay: Cytotoxicity against human MDA-MB-231 cells by SRB assay; type: functional; procedure, shortened: as §1
[8] = Cytotoxicity against human IGROV1 cells by SRB assay; type: functional; conditions: IGROV-1; procedure, shortened: as §2
SK-MEL-2 = assay: Cytotoxicity against human SK-MEL-2 cells by SRB assay; type: functional; procedure, shortened: as §1
[9] = Cytotoxicity against human MOLT4 cells by SRB assay; type: functional; conditions: MOLT-4; procedure, shortened: as §1
CCRF-CEM = assay: Cytotoxicity against human CCRF-CEM cells by SRB assay; type: functional; procedure, shortened: as §1
[10] = Cytotoxicity against human UO31 cells by SRB assay; type: functional; conditions: UO-31; procedure, shortened: as §1
M14 = assay: Cytotoxicity against human M14 cells by SRB assay; type: functional; procedure, shortened: as §1
[11] = Cytotoxicity against human LOXIMVI cells by SRB assay; type: functional; conditions: LOX IMVI; procedure, shortened: as §2
[12] = Cytotoxicity against human OVCAR3 cells by SRB assay; type: functional; conditions: OVCAR-3; procedure, shortened: as §1
CAKI-1 = assay: Cytotoxicity against human CAKI-1 cells by SRB assay; type: functional; procedure, shortened: as §1
[13] = Cytotoxicity against human HCC2998 cells by SRB assay; type: functional; conditions: HCC 2998; procedure, shortened: as §1
[14] = Cytotoxicity against human HOP92 cells by SRB assay; type: functional; conditions: HOP-92; procedure, shortened: as §1
[15] = Cytotoxicity against human Hs578T cells by SRB assay; type: functional; conditions: Hs-578T; procedure, shortened: as §1
[16] = Cytotoxicity against human SF539 cells by SRB assay; type: functional; conditions: SF-539; procedure, shortened: as §1
NCI-H23 = assay: Cytotoxicity against human NCI-H23 cells by SRB assay; type: functional; procedure, shortened: as §1
MDA-MB-468 = assay: Cytotoxicity against human MDA-MB-468 cells by SRB assay; type: functional; procedure, shortened: as §1
MDA-MB-435 = assay: Cytotoxicity against human MDA-MB-435 cells by SRB assay; type: functional; procedure, shortened: as §1
[17] = Cytotoxicity against human HCT116 cells by SRB assay; type: functional; conditions: HCT-116; procedure, shortened: as §1
[18] = Cytotoxicity against human SNB19 cells by SRB assay; type: functional; conditions: SNB-19; procedure, shortened: as §1
[19] = Cytotoxicity against human SF295 cells by SRB assay; type: functional; conditions: SF-295; procedure, shortened: as §1
MV4-11 [20] = assay: Inhibition of alpha-tubulin polymerization in human MV4-11 cells at 25 to 100 nM after 2 hrs by Western blotting; type: cell-based
Procedure, shortened: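 MV4-11 cells treated for 2 hours at 25, 50 and 100 nM. Microtubule polymerization then assessed by immunoblot.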

SR = assay: Cytotoxicity against human SR cells by SRB assay; type: functional; procedure, shortened: as §1
K562 = assay: Cytotoxicity against human K562 cells by SRB assay; type: functional; procedure, shortened: as §1
KM12 = assay: Cytotoxicity against human KM12 cells by SRB assay; type: functional; procedure, shortened: as §1
[21] = Cytotoxicity against human UACC62 cells by SRB assay; type: functional; conditions: UACC-62; procedure, shortened: as §1
NCI-H522 = assay: Cytotoxicity against human NCI-H522 cells by SRB assay; type: functional; procedure, shortened: as §1
[22] = Cytotoxicity against human SF268 cells by SRB assay; type: functional; conditions: SF-268; procedure, shortened: as §1
786-0 = assay: Cytotoxicity against human 786-0 cells by SRB assay; type: functional; procedure, shortened: as §1
A498 = assay: Cytotoxicity against human A498 cells by SRB assay; type: functional; procedure, shortened: as §1
[23] = Cytotoxicity against human COLO205 cells by SRB assay; type: functional; conditions: COLO 205; procedure, shortened: as §1
HT-29 = assay: Cytotoxicity against human HT-29 cells by SRB assay; type: functional; procedure, shortened: as §1
[24] = Cytotoxicity against human HCT15 cells by SRB assay; type: functional; conditions: HCT-15; procedure, shortened: as §1
[25] = Cytotoxicity against human HOP62 cells by SRB assay; type: functional; conditions: HOP-62; procedure, shortened: as §1

SMILES: COc1ccc(/C=C(/C#N)c2cc(OC)c(OC)c(OC)c2)cc1O
- GI50 [1]: < 10 nM
- GI50 (SK-MEL-28): < 10 nM
- GI50 (NCI/ADR-RES): < 10 nM
- GI50 [2]: < 10 nM
- GI50 (U-251): < 10 nM
- GI50 (MCF7): < 10 nM
- GI50 [3]: < 10 nM
- GI50 [4]: < 10 nM
- GI50 [5]: < 10 nM
- GI50 (A549): < 10 nM
- GI50 (SK-MEL-5): < 10 nM
- GI50 (ACHN): < 10 nM
- CC50 (MV4-11 [6]): 2.5 nM
- GI50 [7]: < 10 nM
- GI50 (MDA-MB-231): < 10 nM
- GI50 [8]: < 10 nM
- GI50 (SK-MEL-2): < 10 nM
- GI50 [9]: < 10 nM
- GI50 (CCRF-CEM): < 10 nM
- GI50 [10]: < 10 nM
- GI50 (M14): < 10 nM
- GI50 [11]: < 10 nM
- GI50 [12]: < 10 nM
- GI50 (CAKI-1): < 10 nM
- GI50 [13]: < 10 nM
- GI50 [14]: < 10 nM
- GI50 [15]: < 10 nM
- GI50 [16]: < 10 nM
- GI50 (NCI-H23): < 10 nM
- GI50 (MDA-MB-468): < 10 nM
- GI50 (MDA-MB-435): < 10 nM
- GI50 [17]: < 10 nM
- GI50 [18]: < 10 nM
- GI50 [19]: 10 nM
- inhibition (MV4-11 [20]): Active
- GI50 (SR): < 10 nM
- GI50 (K562): < 10 nM
- GI50 (KM12): < 10 nM
- GI50 [21]: < 10 nM
- GI50 (NCI-H522): < 10 nM
- GI50 [22]: < 10 nM
- GI50 (786-0): 20 nM
- GI50 (A498): < 10 nM
- GI50 [23]: 300 nM
- GI50 (HT-29): 320 nM
- GI50 [24]: < 10 nM

SMILES: COc1ccc(/C=C(\C#N)c2cc(OC)c(OC)c(OC)c2)cc1O
- GI50 [1]: < 10 nM
- GI50 (SK-MEL-28): 1010 nM
- GI50 (NCI/ADR-RES): < 10 nM
- GI50 [2]: < 10 nM
- GI50 (U-251): 10 nM
- GI50 (MCF7): < 10 nM
- GI50 [3]: < 10 nM
- GI50 [4]: < 10 nM
- GI50 [5]: 10 nM
- GI50 (A549): < 10 nM
- GI50 (SK-MEL-5): < 10 nM
- GI50 (ACHN): < 10 nM
- CC50 (MV4-11 [6]): 38.6 nM
- GI50 [7]: < 10 nM
- GI50 (MDA-MB-231): < 10 nM
- GI50 [8]: < 10 nM
- GI50 (SK-MEL-2): < 10 nM
- GI50 [9]: < 10 nM
- GI50 [25]: < 10 nM
- GI50 (CCRF-CEM): < 10 nM
- GI50 [10]: < 10 nM
- GI50 (M14): < 10 nM
- GI50 [11]: < 10 nM
- GI50 [12]: < 10 nM
- GI50 (CAKI-1): 30 nM
- GI50 [13]: 20 nM
- GI50 [14]: < 10 nM
- GI50 [15]: < 10 nM
- GI50 [16]: < 10 nM
- GI50 (NCI-H23): < 10 nM
- GI50 (MDA-MB-468): < 10 nM
- GI50 (MDA-MB-435): < 10 nM
- GI50 [17]: < 10 nM
- GI50 [18]: < 10 nM
- GI50 [19]: 50 nM
- inhibition (MV4-11 [20]): Active
- GI50 (SR): < 10 nM
- GI50 (K562): < 10 nM
- GI50 (KM12): < 10 nM
- GI50 [21]: < 10 nM
- GI50 (NCI-H522): < 10 nM
- GI50 [22]: < 10 nM
- GI50 (786-0): < 10 nM
- GI50 (A498): < 10 nM
- GI50 [23]: 2990 nM
- GI50 (HT-29): 3180 nM
- GI50 [24]: < 10 nM
